ChEMBL document CHEMBL1126626, “Synthesis and pharmacological evaluation of (nitrooxy)alkyl apovincaminates” (1993)

Legend:
Canis familiaris [1] = assay: Effect on femoral blood flow (FBF) was studied, after intra arterial administration in anesthetized dogs relative to vinpocetine; type: functional, Canis lupus familiaris
Outline: (§1)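 Compounds were given intraarterially to anesthetized dogs. Dose-response curves were built from peak response values. Potency was expressed as a ratio to vinpocetine, set at 1.0.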

Canis familiaris [2] = assay: Effect on vertebral blood flow (VBF) was studied, after intra arterial administration in anesthetized dogs relative to vinpocetine; type: functional, Canis lupus familiaris; outline: as §1

Structure (SMILES) | Potency ratio (Canis familiaris [1]) | Potency ratio (Canis familiaris [2])
CC[C@@]12C=C(C(=O)OCCO[N+](=O)[O-])n3c4c(c5ccc(Br)cc53)CCN(CCC1)[C@H]42 | 0.36 | 0.58
CC[C@@]12C=C(C(=O)OCCCCCCCCCCO[N+](=O)[O-])n3c4c(c5ccccc53)CCN(CCC1)[C@H]42 | 0.16 | 0.48
CC[C@@]12C=C(C(=O)OCCCCCCO[N+](=O)[O-])n3c4c(c5ccccc53)CCN(CCC1)[C@H]42 | 0.84 | 0.99
CC[C@@]12C=C(C(=O)OCCCCCO[N+](=O)[O-])n3c4c(c5ccccc53)CCN(CCC1)[C@H]42 | 1.07 | 1.09
CC[C@@]12C=C(C(=O)OCCCO[N+](=O)[O-])n3c4c(c5ccccc53)CCN(CCC1)[C@H]42 | 1.91 | 1.85
CC[C@@]12C=C(C(=O)OCCCCCCCCCCCO[N+](=O)[O-])n3c4c(c5ccccc53)CCN(CCC1)[C@H]42 | 0.38 | 0.33
CC[C@@]12C=C(C(=O)OCCCCCCCCCO[N+](=O)[O-])n3c4c(c5ccccc53)CCN(CCC1)[C@H]42 | 0.15 | 0.33
CC[C@@]12C=C(C(=O)OCCO[N+](=O)[O-])n3c4c(c5ccccc53)CCN(CCC1)[C@H]42 | 4.72 | 3.83
CC[C@@]12C=C(C(=O)OCCCCCCCO[N+](=O)[O-])n3c4c(c5ccccc53)CCN(CCC1)[C@H]42 | 0.67 | 0.82
CC[C@@]12C=C(C(=O)OCCCCO[N+](=O)[O-])n3c4c(c5ccccc53)CCN(CCC1)[C@H]42 | 1.63 | 1.25
CC[C@@]12C=C(C(=O)OCCCCCCCCO[N+](=O)[O-])n3c4c(c5ccccc53)CCN(CCC1)[C@H]42 | 0.34 | 0.35
CC[C@]12CCCN3CCc4c(n(c5cc(Br)ccc45)[C@@](O)(C(=O)OC)C1)[C@@H]32 [BROVINCAMINE] | 0.28 | 0.17
CCOC(=O)C1=C[C@]2(CC)CCCN3CCc4c(n1c1ccccc41)[C@@H]32 [VINPOCETINE] | 1 | 1
